# Laboratory results: ChEMBL document CHEMBL1154322, “Optimization of the antitumor efficacy of a synthetic mitochondrial toxin by increasing the residence time in the cytosol” (J Med Chem, 2009)
# Active and inactive are the calls of the source. The calls are words filed in the database; no cut-off is given here.
# Columns and labels:
# [1] = Drug accumulation in BAEC in presence of MRP1/2 inhibitor Reversan by inductively coupled plasma spectrometry relative to untreated control; format: ADME, Bos taurus; details: cattle
# Outline: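 BAE cells incubated 2 h with 50 μM arsenical with or without 5 μM Reversan; cellular arsenic by inductively coupled plasma spectrometry, expressed as % increase in accumulation; triplicates, two experiments.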
# K562 = assay: Antiproliferative activity against human K562 cells after 72 hrs by MTT assay; format: functional, cell-based; details: K562, 72 h
# Outline: (§1)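 Cells seeded in 96-well plates, attached overnight at 37 °C, 5% CO2, then cultured 72 h in medium with 10% fetal calf serum plus compound. Viability by MTT, formazan dissolved in DMSO, absorbance 550 nm; expressed as % of untreated control; IC50 = concentration inhibiting proliferation by 50%.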
# HCT-116 = assay: Antiproliferative activity against human HCT116 cells after 72 hrs by MTT assay; format: functional, cell-based; details: HCT-116, 72 h; outline: as §1
# PANC-1 = assay: Antiproliferative activity against human PANC1 cells after 72 hrs by MTT assay; format: functional, cell-based; details: PANC-1, 72 h; outline: as §1
# [2] = (§2) Antiproliferative activity against BAEC after 72 hrs by MTT assay; format: functional, Bos taurus; outline: as §1
# [3] = Antiproliferative activity against MDCK2 cells after 72 hrs by MTT assay; format: functional, cell-based; details: Canis lupus familiaris, MDCK-II; outline: as §1
# [4] = Antiproliferative activity against mouse bEND.3 cells after 72 hrs by MTT assay; format: functional, cell-based; details: BEND3, 72 h; outline: as §1
# BXPC-3 [5] = assay: Antiproliferative activity against human BxPC3 cells after 72 hrs by MTT assay; format: functional, cell-based; details: BXPC-3, 72 h; outline: as §1
# MCF7 = assay: Antiproliferative activity against human MCF7 cells after 72 hrs by MTT assay; format: functional, cell-based; details: MCF7, 72 h; outline: as §1
# [6] = Antiproliferative activity against HMEC1 cells after 72 hrs by MTT assay; format: functional, cell-based; details: Homo sapiens, HMEC-1, 72 h; outline: as §1
# [7] = test system: Lewis lung carcinoma cell line; assay: Antiproliferative activity against mouse LLC cells after 72 hrs by MTT assay; format: functional, cell-based; outline: as §1
# HT-1080 = assay: Antiproliferative activity against human HT1080 cells after 72 hrs by MTT assay; format: functional, cell-based; details: HT-1080, 72 h; outline: as §1
# [8] = Antiproliferative activity against BAEC after 72 hrs by MTT assay in presence of 20 uM gamma-glutamyl cysteine synthase inhibitor buthionine sulfoximine; format: functional, cell-based; details: Bos taurus
# [9] = Potency ratio, ratio of IC50 for 4-(N-(S-Glutathionylacetyl)amino)phenylarsonous acid to compound for BAEC after 24 hrs by MTT assay; format: functional, Bos taurus
# [10] = Potency ratio, ratio of IC50 for 4-(N-(S-cysteinylglycylacetyl)amino)phenylarsonous acid to compound for BAEC after 24 hrs by MTT assay; format: functional, Bos taurus
# [11] = Resistance index, ratio of IC50 for MDCK2 cells overexpressing MRP1 to IC50 for wild type MDCK2 cells; format: functional, Canis lupus familiaris
# Outline: (§3)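 Transfected MDCKII (MRP1-3), HEK293 (MRP4, MRP5) or MEF3.8 (MRP6, MDR1, BCRP) lines grown in DMEM with 10% calf serum; IC50 for proliferation arrest of each transfectant divided by IC50 of non-transfected parental cells.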
# Mus musculus [12] = assay: Toxicity in human BxPC3 cells xenografted BALB/c mouse at 0.25 mg/kg/day, sc for 28 days; format: organism-based, BXPC-3; parameters: route subcutaneous; details: in vivo, 672 h
# Outline: (§4)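 Female Balb C nude mice bearing s.c. BxPC-3 tumors given compound via 28-day s.c. flank micro-osmotic pumps; animal weight measured every 2 or 3 days and signs of toxicity observed.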
# HEK293 [13] = assay: Resistance index, ratio of IC50 for mouse MEF3.8 cells overexpressing BCRP to IC50 for wild type […]; format: functional
# BAEC [14] = assay: Antiproliferative activity against MRP1/2 inhibitor MK571 pretreated BAEC at 0.3 uM after 72 hrs by MTT assay; format: functional; details: Bos taurus
# Outline: (§5)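 BAE cells pretreated 30 min with 15 μM MK571 or 2 μM Reversan, then incubated with 0.3 μM compound for 72 h; viability by MTT as % of control; mean ± SD of triplicates.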
# [15] = Antiproliferative activity against BAEC after 72 hrs by MTT assay in presence of 3 uM MRP1/2 inhibitor Reversan; format: functional, cell-based; details: Bos taurus
# BXPC-3 [16] = assay: Antiangiogenic activity against human BxPC3 cells xenografted in BALB/c mouse assessed as reduction of tumor blood vessel density at 0.25 mg/kg/day, sc dosed for 18 days; format: functional, organism-based
# Outline: (§6)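 Female 7-9 week Balb C nude mice given 3 × 10^6 BxPC-3 cells s.c. in proximal midline; at ~50 mm3, randomized and given s.c. flank micro-osmotic pumps (vehicle or 0.25 mg/kg/day) for 18 days. Excised tumors formalin-fixed, paraffin sections immunostained for CD31 (microvessels counted in five hot spots) or PCNA (positive cells per 100 tumor cells, three fields); one-way ANOVA.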
# HEK293 [17] = assay: Resistance index, ratio of IC50 for mouse MEF3.8 cells overexpressing MRP6 to IC50 for wild type […]; format: functional
# [18] = Reduction of cell viability in BAEC after 48 hrs by propidium iodide staining; format: functional, cell-based; details: Bos taurus
# [19] = Resistance index, ratio of IC50 for MDCK2 cells overexpressing MRP3 to IC50 for wild type MDCK2 cells; format: functional, Canis lupus familiaris; outline: as §3
# BAEC [20] = assay: Antiproliferative activity against OATP inhibitor DIDS pretreated BAEC at 3 uM after 24 hrs by MTT assay; format: functional, cell-based; details: Bos taurus
# Outline: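 BAE cells untreated or pretreated 30 min with 500 μM DIDS, then 3 μM compound for 24 h; viability by MTT, % of control; triplicates, two experiments.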
# BAEC [21] = assay: as §2; format: functional; details: Bos taurus; outline: as §1
# [22] = Potency ratio, ratio of IC50 for 4-(N-(S-Glutathionylacetyl)amino)phenylarsonous acid to compound for BAEC after 48 hrs by propidium iodide staining; format: functional, Bos taurus
# [23] = Antiproliferative activity against BAEC after 72 hrs by MTT assay in presence of 100 uM gamma-glutamyl cysteine synthase inhibitor buthionine sulfoximine; format: functional, Bos taurus
# BXPC-3 [24] = assay: Antitumor activity against human BxPC3 cells xenografted in BALB/c mouse assessed as tumor doubling time at 0.25 mg/kg/day, sc (Rvb= 9.4 +/- 1.4 days); format: functional; details: route subcutaneous
# BXPC-3 [25] = assay: Antitumor activity against human BxPC3 cells xenografted in BALB/c mouse assessed as reduction of tumor proliferative index at 0.25 mg/kg/day, sc dosed for 18 days; format: functional, organism-based; outline: as §6
# [26] = Resistance index, ratio of IC50 for MDCK2 cells overexpressing MRP2 to IC50 for wild type MDCK2 cells; format: functional, Canis lupus familiaris; outline: as §3
# BAEC [27] = assay: Antiproliferative activity against MRP1/2 inhibitor Reversan pretreated BAEC at 0.3 uM after 72 hrs by MTT assay; format: functional, cell-based; details: Bos taurus; outline: as §5
# BXPC-3 [28] = assay: Antitumor activity against human BxPC3 cells xenografted in BALB/c mouse assessed as tumor doubling time at 5 mg/kg/day, sc dosed for 18 days; format: functional, organism-based
# [29] = Drug accumulation in BAEC assessed as accumulation rate up to 4 hrs by inductively coupled plasma spectrometry relative to 4-(N-(S-cysteinylacetyl)amino)phenylarsonous acid; format: ADME, Bos taurus; details: cattle
# Outline: (§7)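 BAE cells seeded in 6-well plates, attached overnight, fresh medium, then 50 μM arsenical for up to 4 h; cytosolic arsenic by inductively coupled plasma spectrometry; accumulation rate (pmol As per 10^6 cells per min) from linear least-squares fit; triplicates.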
# BXPC-3 [30] = assay: Antitumor activity against human BxPC3 cells xenografted in BALB/c mouse assessed as tumor doubling time at 0.5 mg/kg/day, sc (Rvb= 9.4 +/- 1.4 days); format: functional; details: route subcutaneous
# [31] = Antiproliferative activity against BAEC after 72 hrs by MTT assay in presence of 3 uM MRP1/2 inhibitor Reversan and 20 uM gamma-glutamyl cysteine synthase inhibitor buthionine sulfoximine; format: functional, cell-based; details: Bos taurus
# BXPC-3 [32] = assay: Potency ratio, ratio of antitumor activity of 4-(N-(S-Glutathionylacetyl)amino)phenylarsonous acid to compound antitumor activity against human BxPC3 cells xenografted in BALB/c; format: functional
# HEK293 [33] = assay: Resistance index, ratio of IC50 for mouse MEF3.8 cells overexpressing MDR1 to IC50 for wild type […]; format: functional
# Mus musculus [34] = assay: Toxicity in human BxPC3 cells xenografted BALB/c mouse at 0.5 mg/kg/day, sc for 28 days; format: organism-based, BXPC-3; parameters: route subcutaneous; details: in vivo, 672 h; outline: as §4
# HEK293 [35] = assay: Resistance index, ratio of IC50 for HEK293 cells overexpressing MRP5 to IC50 for wild type HEK293 cells; format: functional, Homo sapiens; outline: as §3
# [36] = Drug accumulation in BAEC assessed as accumulation rate up to 4 hrs by inductively coupled plasma spectrometry relative to 4-(N-(S-cysteinylglycylacetyl)amino)phenylarsonous acid; format: ADME, Bos taurus; details: cattle; outline: as §7
# [37] = Drug accumulation in BAEC assessed as accumulation rate up to 4 hrs by inductively coupled plasma spectrometry relative to 4-(N-(S-Glutathionylacetyl)amino)phenylarsonous acid; format: ADME, Bos taurus; details: cattle; outline: as §7
# [38] = Potency ratio, ratio of IC50 for 4-(N-(S-cysteinylacetyl)amino)phenylarsonous acid to compound for BAEC after 24 hrs by MTT assay; format: functional, Bos taurus
# HEK293 [39] = assay: Resistance index, ratio of IC50 for HEK293 cells overexpressing MRP4 to IC50 for wild type HEK293 cells; format: functional, Homo sapiens; outline: as §3
smiles,measurement,setting,value
N[C@H](CSCC(=O)Nc1ccc([As](O)O)cc1)C(=O)NCC(=O)O,Drug uptake,[1],197%
N[C@@H](CCC(=O)N[C@@H](CSCC(=O)Nc1ccc([As](O)O)cc1)C(=O)NCC(=O)O)C(=O)O,IC50,K562,14 µM
same,IC50,HCT-116,43 µM
same,IC50,PANC-1,43 µM
same,IC50,"[2]; Bos taurus, BAEC, 72 h",10 µM
same,IC50,[3],13 µM
same,IC50,[4],42 µM
same,IC50,BXPC-3 [5],270 µM
same,IC50,MCF7,51 µM
same,IC50,[6],23 µM
same,IC50,[7],41 µM
same,IC50,HT-1080,25 µM
N[C@H](CSCC(=O)Nc1ccc([As](O)O)cc1)C(=O)O,Drug uptake,[1],114%
CC(C)(SCC(=O)Nc1ccc([As](O)O)cc1)[C@@H](N)C(=O)O,IC50,[8],0.07 µM
same,Ratio IC50,[9],44
same,Ratio IC50,[10],8
same,Ratio IC50,[11],3.7
same,IC50,K562,1.8 µM
same,IC50,HCT-116,5.9 µM
same,Activity,Mus musculus [12],Non-toxic
same,Ratio IC50,HEK293 [13],1.1
same,Activity,BAEC [14],Active
same,IC50,[15],0.13 µM
same,Activity,BXPC-3 [16],Active
same,Ratio IC50,HEK293 [17],1.3
same,IC50,[18],3.5 µM
same,Ratio IC50,[19],0.8
same,Activity,BAEC [20],inactive
same,IC50,PANC-1,6.4 µM
same,Activity,BAEC [21],inactive
same,Activity,[2],440 nM
same,Ratio IC50,[22],21
same,Drug uptake,[1],52%
same,Activity,[23],16 nM
same,Activity,BXPC-3 [24],15.6 days
same,Activity,BXPC-3 [25],Active
same,Ratio IC50,[26],4.6
same,Activity,BAEC [27],Active
same,Activity,BXPC-3 [28],Active
same,IC50,[3],2.4 µM
same,fold change (FC),[29],10
same,IC50,[4],2.5 µM
same,Activity,BXPC-3 [30],13.8 days
same,IC50,[31],0.02 µM
same,Ratio IC50,BXPC-3 [32],20
same,Ratio IC50,HEK293 [33],1.2
same,Activity,Mus musculus [34],Non-toxic
same,Ratio IC50,HEK293 [35],0.4
same,fold change (FC),[36],9
same,IC50,BXPC-3 [5],21 µM
same,fold change (FC),[37],85
same,IC50,MCF7,9.4 µM
same,Ratio IC50,[38],6
same,IC50,[6],2 µM
same,Ratio IC50,HEK293 [39],0.5
same,IC50,[7],5.3 µM
same,IC50,HT-1080,4.1 µM
